Assay outcomes (PubChem)
OX1R antag-1: antagonists of human orexin 1 receptor. O43613. CHO/OX1R cells, Fluo-8 calcium fluorescence, orexin A. inhibition, % at 5 µM. 330,000 tested, 0.43% active;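 active = inhibition above its plate's threshold, mean inhibition of all tested compounds on the plate plus 3 SD, cut at about 37% in these data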
TAAR1 ag: agonists of human TAAR1; Q96RJ0; CHO RD-HGA16 TAAR1, Fluo-8 calcium fluorescence; vehicle wells 0%, saturating PEA agonist 100%; activation, % at 3 µM; 360,000 tested, 0.99% active; AID 624467;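 active = activation above the mean activation of all test compounds in the run plus 3 SD, cut at about 38% in these data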
Target sequence (Q96RJ0 whole entry, looked up): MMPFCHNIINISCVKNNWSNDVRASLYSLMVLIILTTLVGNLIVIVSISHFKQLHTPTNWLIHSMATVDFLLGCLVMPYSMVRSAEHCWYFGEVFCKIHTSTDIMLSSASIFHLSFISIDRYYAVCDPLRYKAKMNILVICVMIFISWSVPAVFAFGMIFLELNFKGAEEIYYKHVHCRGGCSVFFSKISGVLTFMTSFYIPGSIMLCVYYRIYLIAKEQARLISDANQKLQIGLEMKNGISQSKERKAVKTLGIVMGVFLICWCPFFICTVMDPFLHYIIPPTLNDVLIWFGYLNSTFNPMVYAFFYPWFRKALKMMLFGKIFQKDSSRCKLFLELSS
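Assay system: CHO-derived RD-HGA16 cells with stable Gα16 and human TAAR1; timing: 17-24 h seeding, 75 min 37 °C dye, 30 min RT; read-out: % activation from peak over basal fluorescence ratio, DMSO-to-PEA scaled; measured by: kinetic Fluo-8 calcium fluorescence; benchmarks: low control DMSO, high control PEA (EC100); doses: 3 µM single concentration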
OX1R antag-2: OX1R (human) antagonism. O43613. OX1R-expressing cells, FRET antagonist read-out. inhibition, % at 6.6 µM. 330,000 tested, 1.8% active. AID 485270; in the data active = inhibition mostly above about 38%, no sharp cut-off; inactive = mostly below about 40%
CHO parental Ca: signal in parental CHO cells, OX1R antagonist counter-screen; parental CHO-K1, ATP-induced calcium, Fluo-8 fluorescence; inhibition, % at 5.6 µM; 330,000 tested, 0.63% active;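 active = inhibition above that plate's mean sample inhibition plus 3 SD, cut at about 26% in these data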
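Material: parental CHO cells / Compound: single nominal dose of 5.6 µM per compound / Signal: Fluo-8 fluorescence / Replicates: singlicate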
TAAR1 antag: antagonists of human TAAR1. 360,000 tested, 1.5% active. inhibition, % at 3 µM. CHO RD-HGA16 TAAR1, Fluo-8 calcium fluorescence, antagonist;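 active = inhibition above a per-plate cutoff, the mean inhibition of test compounds on that plate plus 3 SD, cut at about 49% in these data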
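Test system – hTAAR1-expressing CHO RD-HGA16 cells, Gα16-coupled · Reagent – β-PEA at EC80 concentration, post-compound challenge · Compound dosing – 3 µM, single point · Timing – 140 s kinetic read after compound, 140 s after agonist · Detection – Fluo-8 intracellular calcium dye fluorescence, real-time kinetic reads · Control set – DMSO and EC80 PEA controls · Repeats – n of 1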
nonsel antag count: nonselective antagonism, TAAR1 counter-screen. 2,400 tested, 77% active. inhibition, % at 3 µM. counterscreen cell line, calcium fluorescence, antagonist mode. shares compounds with TAAR1 antag; in the data active = inhibition above about 22%;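 also: CHO-Ga16 host cells stimulated with ATP at an EC80 level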
TAAR1 antag conf: confirmation of human TAAR1 antagonists. shares compounds with TAAR1 antag. TAAR1-expressing cells, fluorescence antagonist read-out. inhibition, % at 3 µM. 2,400 tested, 40% active. AID 651785; in the data active = inhibition above about 49%;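 also: CHO-Ga16 host cells challenged with agonist PEA near its EC80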
Ga16 ag counter: counter-screen for TAAR1 antagonists: nonselective Ga16 agonists; 2,400 tested, 18% active; shares compounds with TAAR1 antag; Ga16-expressing cells, calcium fluorescence, agonist counterscreen; activation, % at 3 µM; AID 651953; in the data active = activation above about 12%
TAAR1 ag count: TAAR1 agonism, antagonist counter-screen. activation, % at 3 µM. 2,400 tested, 2% active. hTAAR1 cell line, fluorescence activation, agonist mode. shares compounds with TAAR1 antag. AID 651955; in the data active = activation above about 37%;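 also: CHO cells stably expressing TAAR1 with calcium dye readout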
Numbers stand for hits; . = inactive; / = no result given. This is a sample that favours compounds with a hit; in the whole collection about 3.9% have one here.

SMILES	OX1R antag-1	TAAR1 ag	OX1R antag-2	CHO parental Ca	TAAR1 antag	nonsel antag count	TAAR1 antag conf	Ga16 ag counter	TAAR1 ag count
CN1CCN(C(=O)c2ccc(-c3cnc4cccnn34)cc2)CC1	/	.	/	/	.	/	/	/	/
O=S(=O)(NC1CCN(S(=O)(=O)c2c(F)cccc2F)CC1)c1ccc2c(c1)OCCO2	.	.	.	.	.	/	/	/	/
CCOc1ccc(CCNC(=O)c2ccc3c(=O)[nH]c4c(C(=O)NC(C)C)sc(=S)n4c3c2)cc1	.	.	.	.	.	/	/	/	/
COc1ccc(CN2C(=O)C(CC(=O)NCCc3ccccn3)CC(C(=O)N3CCCCCC3)=C2C)cc1 (stereo unspecified)	/	.	/	/	.	/	/	/	/
COc1ccc(C(=O)N2N=C(c3cccc(NS(C)(=O)=O)c3)CC2c2cccs2)cc1 (stereo unspecified)	.	.	.	.	61	31	.	.	.
Cc1ccccc1S(=O)(=O)Oc1ccc2ccc(O)cc2c1	.	.	.	.	66	30	.	.	.
C=CC[C@H](CC(=O)N(CCO)Cc1ccccc1)C(=O)N[C@H](COC(=O)[C@@H](CC=C)CC(=O)OC(C)(C)C)Cc1c[nH]c2ccccc12	.	.	.	.	67	.	.	.	.
CC(NC(=O)C(c1ccccc1)c1ccccc1)c1ccccc1 (stereo unspecified)	.	.	.	.	.	/	/	/	/
O=S1(=O)N[C@@H](Cc2ccccc2)COc2cccc(NCCCN3CCOCC3)c21	/	.	/	/	.	/	/	/	/
O=C(NCc1ccccc1Cl)c1csc([C@@H]2C[C@H](O)[C@@H](CO)O2)n1	/	.	/	/	.	/	/	/	/
CCOC(=O)C1(C#N)Cc2ccccc2C1	/	.	/	/	.	/	/	/	/
Cc1ccc2nc(NC(=O)C3CCN(S(=O)(=O)c4cccc5nsnc45)CC3)sc2c1	.	.	.	.	65.3	32.8	.	.	.
O=C(NCc1nc2ccccc2[nH]1)C1=C[C@@H](c2ccc(C(F)(F)F)cc2)C[C@@H](OCc2ccc(CO)cc2)O1	.	.	.	.	52	25	.	.	.
CC1=Nc2ccccc2/C1=C/c1c(N)n2c(S(=O)(=O)C(C)C)nsc2nc1=O	.	.	.	.	.	/	/	/	/
COc1ccc(/C=N/NC(=O)c2cccc(NC(=O)c3ccc(Cl)cc3)c2)c(OC)c1	.	.	.	.	57.2	28.7	.	.	.
CC1(C)CC(NS(=O)(=O)c2ccc(S(N)(=O)=O)cc2)CC(C)(C)N1	.	.	.	.	.	/	/	/	/
O=C(NCCc1ccc(Cl)cc1)C1CCN(S(=O)(=O)c2cccs2)CC1	.	.	.	.	61	.	50	16	.
CC(C)(C)[C@H]1COC(=O)CCCC/C=C\C[C@H](CC(=O)NCCO)C(=O)N1	.	.	.	.	.	/	/	/	/
Cc1c(NS(=O)(=O)c2cccs2)cccc1-c1nc2cccnc2s1	.	.	.	.	.	/	/	/	/
O=S(=O)(Cc1ccc(Cl)cc1)N1CCCC1	.	.	.	.	.	/	/	/	/
Cc1sc2ncnc(N3CCC(C(=O)NNC(=O)COc4cccc(C(F)(F)F)c4)CC3)c2c1C	.	.	.	.	64	28	.	.	.
Cc1cc(C(=O)OCC(N)=O)c(C)n1-c1ccccc1	.	.	.	.	.	/	/	/	/
Oc1c(Br)cc(Br)cc1C=NCc1ccc(F)cc1	.	.	.	.	52	27	.	.	.
CCOC(=O)Cc1csc(/N=C/c2c(O)n(-c3ccccc3C(F)(F)F)c(=O)c3ccccc23)n1	.	.	.	.	74.8	34.4	56.3	.	.
COCCn1c(SCC(=O)Nc2ccccc2OC)nc2c(oc3ccccc32)c1=O	.	.	.	.	52.2	.	.	.	.
SMILES	OX1R antag-1	TAAR1 ag	OX1R antag-2	CHO parental Ca	TAAR1 antag	nonsel antag count	TAAR1 antag conf	Ga16 ag counter	TAAR1 ag count
COc1ccc(/C(N)=N/OC(=O)/C=C/c2ccccc2)cc1	.	.	.	.	.	/	/	/	/
COC(=O)C1=C(C)N(C)C(=NCc2cc(OC)c(OC)c(OC)c2)NC1c1cccc(C(F)(F)F)c1 (stereo unspecified)	/	.	/	/	.	/	/	/	/
C[C@@H]1CN(C(=O)OC(C)(C)C)CCN1c1ccc(N2CCN(Cc3ccccc3)[C@@H](C)C2)c(C#N)c1	/	.	/	/	.	/	/	/	/
COc1ccc(CN(C)C[C@H]2Oc3c(NC(=O)Nc4ccccc4)cccc3C(=O)N([C@H](C)CO)C[C@@H]2C)cc1	.	.	.	.	61	25	.	.	.
Cc1nc2ccccc2c2oc(C(=O)N3CCc4ccccc4C3)cc12	.	.	34.7	.	58.1	26.4	49.2	14.6	.
COc1cccc(CN(Cc2ccccc2F)S(=O)(=O)c2ccc(S(=O)(=O)NCc3ccccc3)cc2)c1	.	.	.	.	.	/	/	/	/
COc1ccc(NC(=O)C2CCCN(S(=O)(=O)c3cccc4cccnc34)C2)c(OC)c1 (stereo unspecified)	.	.	.	.	65	23	.	.	.
O=C(CN1CCCCC1)Nc1nnc(-c2ccccc2)s1	.	.	.	.	.	/	/	/	/
Cc1ccc(S(=O)(=O)N(C)C[C@@H]2OCc3cnnn3CCCC(=O)N([C@H](C)CO)C[C@@H]2C)cc1	/	.	/	/	.	/	/	/	/
Cc1cc(Nc2ccccc2)n(CCO)n1	.	.	.	.	.	/	/	/	/
Cc1cccc(/C=C/C(=O)c2cc(Br)ccc(=O)c2O)c1	.	.	.	.	51	36	.	14	.
COc1cc(NC(=O)COc2ccc(-n3ccnc3)cc2)cc(OC)c1	.	.	.	.	.	/	/	/	/
COc1cc2c(cc1OC)C(c1ccccc1)N(C(=O)c1ccccc1)CC2 (stereo unspecified)	.	.	.	.	.	/	/	/	/
C#CCNC(=O)C[C@@H]1C[C@@]2(C(=O)OC)CC(C)(C)CC=C2N(CCCCCCCC)C1=O	/	.	/	/	.	/	/	/	/
COc1cc(NC(=O)COc2ccccc2[N+](=O)[O-])ccc1NC(=O)c1cccs1	/	.	/	/	.	/	/	/	/
NC(=O)c1cccc(-c2coc3c(C(=O)NCCc4ccccc4)cccc23)c1	/	.	/	/	64	36	.	.	.
CCOC(=O)C1=CCN(S(=O)(=O)c2ccc(Br)cc2)C1c1cccc(F)c1 (stereo unspecified)	/	.	/	/	.	/	/	/	/
CCC1Cc2[nH]c(=S)[nH]c(=O)c2C(c2ccc(F)cc2)O1 (stereo unspecified)	/	.	/	/	.	/	/	/	/
COc1ccccc1CNC(=O)c1cc(-c2ccccc2)nn1CC1CC(c2cccnc2)=NO1 (stereo unspecified)	.	.	.	.	53	.	.	.	.
O=C([C@@H]1CC=C[C@@H]2CCN(C3CC3)C(=O)[C@@H]21)N1CCN(c2ccccc2)CC1	.	.	.	.	.	/	/	/	/
COc1ccc(-n2cc(-c3ccccc3)c3c(N4CCOCC4)ncnc32)cc1	.	.	.	.	69	24	.	.	.
